Results on seven compounds are retold here after ChEMBL document CHEMBL4715812, “Zampanolide Binding to Tubulin Indicates Cross-Talk of Taxane Site with Colchicine and Nucleotide Sites” (J Nat Prod, 2018).

Calls of active or inactive are those of the source. The rule behind the calls is not given here.

For assay [1], the species on record is Bos taurus. As to the kind of experiment: Covalent modification of compound-ligated activated form of calf brain dimeric tubulin assessed as effect on nucleotide binding affinity at E-site by measuring ratio of GTP concentration to tubulin concentration incubated for 1.5 hrs in presence or absence of 10 uM GTP followed by passage through sephadex G25 column by HPLC analysis (reference value: 1.94 +/- 0.03). The gist of the method:
(§1)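 40 μM calf-brain tubulin in PEDTA buffer (10 mM NaPi, 1 mM EDTA, pH 7.0) incubated 1.5 h at 25 °C with 10% excess ligand or DMSO. Unbound nucleotide removed on Sephadex G-25 in PEDTA plus 10 μM GTP and […] at 4 °C. Aliquot diluted 20-fold in 10 mM NaPi, 1% SDS, pH 7.0; tubulin and nucleotide quantified, nucleotides by HPLC after extraction.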

For assay [2], the species on record is Bos taurus. In words: Covalent modification of compound-ligated activated form of calf brain dimeric tubulin assessed as effect on nucleotide binding affinity at E-site by measuring ratio of GDP nucleotide concentration to tubulin concentration incubated for 1.5 hrs in presence or absence of 10 uM GTP followed by passage through sephadex G25 column by HPLC analysis (reference value: 0.06 +/- 0.03). The gist of the method:
as §1

Assay [3] is filed under the species Homo sapiens. As to the kind of experiment: Covalent modification of GAB-buffer assembled microtubule (unknown origin) assessed as effect on nucleotide binding affinity at E-site by measuring ratio of GDP concentration to microtubule concentration incubated for 30 mins in presence or absence of 1 mM GTP and measured after 20 mins by HPLC analysis (reference value: 1). The gist of the method:
(§2)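 Calf-brain tubulin equilibrated in PEDTA (10 mM NaPi, 1 mM EDTA, pH 7.0), with 10% molar excess ligand or DMSO, then supplemented with 3.4 M glycerol, 1 mM EGTA, MgCl2 to 6 mM, and no nucleotide or 1 mM GTP. Assembled 30 min at 37 °C, spun 20 min at 37 °C, pellets washed in warm GAB without GTP. Tubulin measured, nucleotides extracted and quantified by HPLC.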

The species entered for assay [4] is Homo sapiens. In words: Covalent modification of GAB-buffer assembled microtubule (unknown origin) assessed as effect on nucleotide binding affinity at E-site by measuring ratio of GTP concentration to tubulin concentration incubated for 30 mins in presence or absence of 1 mM GTP and measured after 20 mins by HPLC analysis (reference value: 1). The gist of the method:
as §2

Assay [5] is filed under the species Bos taurus. As to the kind of experiment: Induction of oligomerization of compound-ligated activated form of calf brain tubulin assessed as oligomer formation by measuring sedimentation coefficient at 55 uM incubated for 30 mins in presence of GTP/GDP and 0.14 mM Mg2+ by analytical ultracentrifugation.
The species entered for assay [6] is Bos taurus. In words: Induction of oligomerization of compound-ligated activated form of calf brain tubulin at 55 uM incubated for 30 mins in presence of 0.1 mM GTP and 0.028 mM Mg2+ by analytical ultracentrifugation. The gist of the method: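 Sedimentation velocity of 50 μM tubulin with 55 μM zampanolide or DMSO in PEDTA, 0.1 mM GTP, 1 mM total Mg2+ (0.028 mM free); 25 °C for 30 min, 40 000 rpm; c(S) fitted, corrected to water/20 °C.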

For assay [7], the species on record is Bos taurus. As to the kind of experiment: Induction of oligomerization of compound-ligated activated form of calf brain tubulin assessed as formation of tetramers by measuring sedimentation coefficient at 55 uM incubated for 30 mins in presence of GDP and 3.31 mM Mg2+ by analytical ultracentrifugation. The gist of the method:
(§3)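 Calf-brain tubulin 50 μM in PEDTA with 55 μM zampanolide or DMSO, 1 mM GDP, 7 mM total (3.31 mM free) Mg2+, plus DTT; incubated 25 °C, 30 min, sedimentation velocity at 40 000 rpm; c(S) by least-squares boundary modelling corrected to water/20 °C; assembled polymer checked by uranyl acetate negative-stain EM.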

The species entered for assay [8] is Homo sapiens. As to the kind of experiment: Induction of oligomerization of compound modified microtubule (unknown origin) assessed as peloruside binding constant at 25 degreeC incubated for 30 mins followed by GTP addition and measured after 30 mins by HPLC analysis. The following applies: time 1.0 hrs. The gist of the method:
(§4)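 Stabilized cross-linked microtubules (0.6 μM) preincubated 30 min, 25 °C with 10% excess zampanolide or DMSO in GAB (3.4 M glycerol, 10 mM NaPi, 1 mM EDTA, 6 mM MgCl2, 0.1 mM GTP, pH 6.7); peloruside 0.1–10 μM added, further 30 min at 25 °C; spun 20 min at 50 000 rpm; supernatant/pellet ligand by reverse-phase HPLC at 205/230 nm; Kb fitted, three independent measurements.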

The species entered for assay [9] is Bos taurus. In words: Induction of oligomerization of compound-ligated activated form of calf brain tubulin assessed as tubulin-tubulin interaction causing aggregation formation at 55 uM incubated for 30 mins in presence of GTP and 1.5 mM Mg2+ by analytical ultracentrifugation. The gist of the method: (§5)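 Tubulin 50 μM in PEDTA with 55 μM zampanolide or DMSO and 0.1 mM GTP; Mg2+ 1.5 mM total (0.14 mM free) or 3 mM total (0.77 mM free), free Mg2+ corrected for phosphate, nucleotide, EDTA binding; 25 °C, 30 min, then 40 000 rpm ultracentrifugation; c(S) distributions; negative-stain EM of samples.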

The species entered for assay [10] is Bos taurus. As to the kind of experiment: Induction of oligomerization of compound-ligated activated form of calf brain tubulin assessed as formation of microtubule at 55 uM incubated for 30 mins in presence of GTP and 3 mM Mg2+ by electron micrography analysis. The gist of the method: as §5
The species named for assay [11] is Bos taurus. In words: Induction of oligomerization of compound-ligated activated form of calf brain tubulin assessed as formation of double rings by measuring sedimentation coefficient at 55 uM incubated for 30 mins in presence of GDP and 3.31 mM Mg2+ by analytical ultracentrifugation. The gist of the method: as §3
For assay [12], the species on record is Bos taurus. In words: Induction of oligomerization of compound-ligated activated form of calf brain tubulin at 55 uM incubated for 30 mins in presence of 0.1 mM GDP and 0.039 mM Mg2+ by analytical ultracentrifugation. The gist of the method:
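Sedimentation velocity of 50 μM tubulin with 55 μM zampanolide or DMSO in PEDTA, 0.1 mM GDP, 1 mM total Mg2+ (0.039 mM free); 25 °C for 30 min, 40 000 rpm; c(S) fitted, corrected to water/20 °C.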

For assay [13], the species on record is Bos taurus. In words: Induction of oligomerization of compound-ligated activated form of calf brain tubulin assessed as formation of dimers by measuring sedimentation coefficient at 55 uM incubated for 30 mins in presence of GDP and 3.31 mM Mg2+ by […]. The gist of the method:
as §3

Assay [14] is filed under the species Bos taurus. As to the kind of experiment: Induction of oligomerization of compound-ligated activated form of calf brain tubulin assessed as formation of microtubule by measuring sedimentation coefficient at 55 uM incubated for 30 mins in presence of GDP and 3.31 mM Mg2+ by electron micrography analysis. The gist of the method:
as §3

For assay [15], the species on record is Bos taurus. In words: Binding affinity to zampanolide-modified calf brain tubulin assessed as compound-protein complex stoichiometry ratio of 1:1 in absence of Mg2+ by spectrofluorometry assay.
The species named for assay [16] is Bos taurus. In words: Binding affinity to zampanolide-modified calf brain tubulin.
For assay [17], the species on record is Bos taurus. As to the kind of experiment: Binding affinity to calf brain tubulin assessed as compound-protein complex stoichiometry ratio of 1:1 in absence of Mg2+ by spectrofluorometry analysis.
For assay [18], the species on record is Bos taurus. As to the kind of experiment: Induction of oligomerization calf brain tubulin assessed as formation of microtubule at 100 uM incubated for 30 mins in presence of GTP and 3 mM Mg2+ by electron micrography analysis.
The species entered for assay [19] is Homo sapiens. As to the kind of experiment: Binding affinity to stabilized microtubule (unknown origin) at 25 degreeC incubated for 30 mins followed by GTP addition and measured after 30 mins by HPLC analysis. The following applies: time 1.0 hrs. The gist of the method:
as §4

`CC1=C[C@H]2[C@@H](O)[C@H](C)[C@@H](O)[C@@H]2[C@H]2[C@@H]3C4=C5O[C@@](C)(CC[C@H](OC4=O)[C@@H]5C)[C@@H]3C[C@@H]12`: the Ratio in the assay listed under Bos taurus [1] amounted to 1.83; in the assay listed under Bos taurus [2], 0.02; in the assay filed under Homo sapiens [3], 0.97; in the assay filed under Homo sapiens [4], 1.03.
As for `C=C1C[C@@H]2C/C=C/C(=O)C/C(C)=C\C=C\C(=O)O[C@H]([C@H](O)NC(=O)/C=C\C=C\C)C/C(C)=C/[C@H](C1)O2`, the S20,w in the assay listed under Bos taurus [5] was 9 Svedberg; in the assay listed under Bos taurus [7], 8 Svedberg; in the assay listed under Bos taurus [10], greater than 50 Svedberg; in the assay listed under Bos taurus [11], 36 Svedberg; in the assay listed under Bos taurus [13], 6 Svedberg; in the assay filed under Bos taurus [14] it was greater than 50 Svedberg. Moreover, the Ratio in the assay listed under Bos taurus [1] is 0.91; in the assay filed under Bos taurus [2], 0.04; in the assay filed under Homo sapiens [3] it was 0.84; in the assay listed under Homo sapiens [4], 0.92. The result in the assay listed under Bos taurus [6], in the assay filed under Bos taurus [9] and in the assay listed under Bos taurus [12] was inactive. The Kb in the assay filed under Homo sapiens [8] is 3.1 10^6/M.
For the compound `COc1ccc(-c2ccc(OC)c(=O)cc2)c(OC)c1OC`, the outcome in the assay listed under Bos taurus [15] and in the assay listed under Bos taurus [17] was Active. Moreover, the Kb in the assay filed under Bos taurus [16] is 4.5 10^6/M.
As for `C=C1C[C@H]2C/C=C/C(=O)C/C(C)=C\C=C\C(=O)O[C@@H](C=O)C/C(C)=C/[C@@H](C1)O2`, the Ratio in the assay filed under Bos taurus [1] came to 1.33; in the assay listed under Bos taurus [2], 0.03; in the assay listed under Homo sapiens [3], 0.84; in the assay listed under Homo sapiens [4], 0.95.
As for `CC(=O)O[C@@]12CO[C@@H]1C[C@H](O)[C@@]1(C)C(=O)[C@H](O)C3=C(C)[C@@H](OC(=O)[C@H](O)[C@@H](NC(=O)OC(C)(C)C)c4ccccc4)C[C@@](O)([C@@H](OC(=O)c4ccccc4)[C@H]21)C3(C)C`, the Ratio was determined as 1.03 in the assay listed under Homo sapiens [3] and 1.02 in the assay listed under Homo sapiens [4].
Consider `C/C(=C\c1csc(C)n1)[C@@H]1C[C@@H]2O[C@]2(C)CCC[C@H](C)[C@H](O)[C@@H](C)C(=O)C(C)(C)[C@@H](O)CC(=O)O1`, for which the outcome in the assay filed under Bos taurus [18] was Active.
For the compound `CC[C@H](/C=C(/C)[C@@H]1C[C@@H](OC)C[C@H](O)C(C)(C)[C@@]2(O)O[C@@H](C[C@@H](OC)[C@H](O)C(=O)O1)C[C@@H](OC)[C@H]2O)CO`, in the assay listed under Homo sapiens [19], the Kb was 4 10^6/M.
